Assays:
Rattus norvegicus [1] = assay: Antiinflammatory activity in Sprague-Dawley rat acute model of carrageenan-induced paw edema assessed as inhibition of rat paw edema at 50 mg/kg, po pre treated for 1 hr followed by carrageenan-stimulation and measured after 3 hrs by plethysmometeric method relative to control; type: functional; settings: time 4 hrs
Outline: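 SD rats of either sex, 150–200 g, n = 6, dosed orally in 0.2% agar suspension. After 1 h, 0.1 mL 1% carrageenan in saline injected into the left hind sub-plantar paw. Paw volume measured by mercury plethysmometer before and 3 h after injection. % edema inhibition calculated. Mean ± SEM.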

Rattus norvegicus [2] = assay: Antiinflammatory activity in Sprague-Dawley rat chronic model of formalin-induced paw edema assessed as inhibition of rat paw edema at 50 mg/kg, po pre treated for 1 hr followed by formalin-stimulation and measured after 5 days by plethysmometeric method relative to control; type: functional; settings: 120 h, time 5 day
Outline: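 Chronic paw edema. Oral pre-dose in 0.2% agar; after 1 h, 0.1 mL 2% formalin in saline injected into the left hind sub-plantar paw, repeated on 5 consecutive days. Paw volume by plethysmometer. % inhibition of edema size relative to disease control, days 1–5. n = 6, mean ± SEM, one-way ANOVA with Tukey's test.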

Rattus norvegicus [3] = assay: Antiinflammatory activity in Sprague-Dawley rat acute model of carrageenan-induced paw edema assessed as inhibition of rat paw edema at 50 mg/kg, po pre treated for 1 hr followed by carrageenan-stimulation and measured after 3 hrs by plethysmometeric method relative to control

Structure (SMILES) | inhibition in vivo at 50 mg/kg (Rattus norvegicus [1]) [%] | inhibition in vivo at 50 mg/kg (Rattus norvegicus [2]) [%] | inhibition in vivo at 50 mg/kg (Rattus norvegicus [3]) [%]
Cc1ccc2ncc(C(=O)c3sc(N)nc3N(C)C)n2c1 | 23 | – | –
Cc1nc(N)sc1C(=O)c1cnc2ccccn12 | 53 | – | –
Cc1ccn2c(C(=O)c3sc(N)nc3C)cnc2c1 | 66 | – | –
Cc1cccn2c(C(=O)c3sc(N)nc3-c3ccccc3)cnc12 | 20 | – | –
Cc1ccc2ncc(C(=O)c3cnc(N)s3)n2c1 | 53 | – | –
Cc1nc(N)sc1C(=O)c1cnc2c(C)cccn12 | 45 | – | –
Cc1ccn2c(C(=O)c3cnc4ccccn34)cnc2c1 | – | 61 | 67
Cc1ccc2ncc(C(=O)c3sc(N)nc3C)n2c1 | 33 | – | –
Cc1ccn2c(C(=O)c3sc(N)nc3-c3ccccc3)cnc2c1 | 26 | – | –

Source: ChEMBL document CHEMBL4732250, “Investigations on substituted (2-aminothiazol-5-yl)(imidazo[1,2-a]pyridin-3-yl)methanones for the treatment of Alzheimer's disease” (Bioorg Med Chem, 2021)
